ChEMBL document CHEMBL3112420, “Discovery of 8-cyclopentyl-2-[4-(4-methyl-piperazin-1-yl)-phenylamino]-7-oxo-7,8-dihydro-pyrido[2,3-d]pyrimidine-6-carbonitrile (7x) as a potent inhibitor of cyclin-dependent kinase 4 (CDK4) and AMPK-related kinase 5 (ARK5)” (J Med Chem, 2014)
Activity calls are given as the source filed them. The rule behind the calls is not given here.

What was measured:
K562 = assay: Cytotoxicity against human K562 cells after 96 hrs by Cell-Titer Blue assay; assay type: functional, cell-based; conditions: K562, 96 h
DU-145 = assay: Cytotoxicity against human DU145 cells after 96 hrs by Cell-Titer Blue assay; assay type: functional, cell-based; conditions: DU-145, 96 h
[1] = target: NUAK family SNF1-like kinase 1 (Homo sapiens, UniProt O60285); assay: Inhibition of ARK5 (unknown origin)
Chain of NUAK family SNF1-like kinase 1 (O60285 whole entry): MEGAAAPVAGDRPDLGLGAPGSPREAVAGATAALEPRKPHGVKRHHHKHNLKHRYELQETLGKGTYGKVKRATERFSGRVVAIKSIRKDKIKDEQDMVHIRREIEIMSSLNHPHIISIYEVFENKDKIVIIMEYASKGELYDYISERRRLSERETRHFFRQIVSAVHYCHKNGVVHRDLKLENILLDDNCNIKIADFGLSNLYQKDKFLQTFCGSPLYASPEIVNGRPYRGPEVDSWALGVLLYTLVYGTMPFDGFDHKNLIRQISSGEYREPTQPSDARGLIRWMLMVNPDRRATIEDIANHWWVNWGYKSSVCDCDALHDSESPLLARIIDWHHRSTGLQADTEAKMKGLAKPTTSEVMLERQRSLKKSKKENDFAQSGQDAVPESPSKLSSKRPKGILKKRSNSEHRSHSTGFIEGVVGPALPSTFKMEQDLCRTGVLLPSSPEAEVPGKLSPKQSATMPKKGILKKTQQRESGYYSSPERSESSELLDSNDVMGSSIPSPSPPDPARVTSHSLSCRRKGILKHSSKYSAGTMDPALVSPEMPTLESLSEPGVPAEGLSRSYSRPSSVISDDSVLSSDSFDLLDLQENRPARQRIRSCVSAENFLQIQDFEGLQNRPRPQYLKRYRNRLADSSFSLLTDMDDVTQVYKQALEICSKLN

MCF7 [2] = assay: Cell cycle arrest in human MCF7 cells assessed as accumulation at G1 phase at 0.5 to 1 uM after 24 hrs by propidium iodide staining-based flow cytometric analysis; assay type: functional
Procedure, shortened: (§1)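 Cells plated at 1.0 × 10^6 per dish, then treated 24 h later with increasing concentrations for 24 h. Floating and adherent cells were pooled, PBS-washed and fixed in ice-cold 70% ethanol for at least 24 h. They were then stained with propidium iodide plus RNase A for 30 min at 37 °C. Percentage of cells in each phase was read by flow cytometry.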

[3] = target: T1, Cyclin-dependent kinase 4/cyclin D1 (Homo sapiens) (UniProt P11802+P24385); assay: Inhibition of recombinant CDK4/cyclinD1 in human MCF7 cells assessed as inhibition of retinoblastoma phosphorylation at Ser780 at 0.5 to 5 uM after 24 hrs by Western blotting analysis; assay type: cell-based
Procedure, shortened: (§2)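 Breast carcinoma cells were given increasing concentrations for 24 h. Total lysates (100 μg, 10% SDS-PAGE) were immunoblotted with antibodies against Ser780-phosphorylated and non-phosphorylated RB. Bands were read on an infrared scanning system.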

MCF7 [4] = assay: Cell cycle arrest in human MCF7 cells assessed as accumulation at sub-G1 phase at 0.5 to 1 uM after 48 hrs by propidium iodide staining-based flow cytometric analysis; assay type: functional
MDA-MB-231 [5] = assay: Induction of apoptosis in human MDA-MB-231 cells assessed as PARP cleavage at 1 to 10 uM after 24 hrs by Western blotting analysis; assay type: functional, cell-based
[6] = target: Phosphatidylinositol 4,5-bisphosphate 3-kinase catalytic subunit delta isoform (Homo sapiens, UniProt O00329); assay: Inhibition of PI3Kdelta (unknown origin)
Chain of Phosphatidylinositol 4,5-bisphosphate 3-kinase catalytic subunit delta isoform (O00329 whole entry, canonical isoform): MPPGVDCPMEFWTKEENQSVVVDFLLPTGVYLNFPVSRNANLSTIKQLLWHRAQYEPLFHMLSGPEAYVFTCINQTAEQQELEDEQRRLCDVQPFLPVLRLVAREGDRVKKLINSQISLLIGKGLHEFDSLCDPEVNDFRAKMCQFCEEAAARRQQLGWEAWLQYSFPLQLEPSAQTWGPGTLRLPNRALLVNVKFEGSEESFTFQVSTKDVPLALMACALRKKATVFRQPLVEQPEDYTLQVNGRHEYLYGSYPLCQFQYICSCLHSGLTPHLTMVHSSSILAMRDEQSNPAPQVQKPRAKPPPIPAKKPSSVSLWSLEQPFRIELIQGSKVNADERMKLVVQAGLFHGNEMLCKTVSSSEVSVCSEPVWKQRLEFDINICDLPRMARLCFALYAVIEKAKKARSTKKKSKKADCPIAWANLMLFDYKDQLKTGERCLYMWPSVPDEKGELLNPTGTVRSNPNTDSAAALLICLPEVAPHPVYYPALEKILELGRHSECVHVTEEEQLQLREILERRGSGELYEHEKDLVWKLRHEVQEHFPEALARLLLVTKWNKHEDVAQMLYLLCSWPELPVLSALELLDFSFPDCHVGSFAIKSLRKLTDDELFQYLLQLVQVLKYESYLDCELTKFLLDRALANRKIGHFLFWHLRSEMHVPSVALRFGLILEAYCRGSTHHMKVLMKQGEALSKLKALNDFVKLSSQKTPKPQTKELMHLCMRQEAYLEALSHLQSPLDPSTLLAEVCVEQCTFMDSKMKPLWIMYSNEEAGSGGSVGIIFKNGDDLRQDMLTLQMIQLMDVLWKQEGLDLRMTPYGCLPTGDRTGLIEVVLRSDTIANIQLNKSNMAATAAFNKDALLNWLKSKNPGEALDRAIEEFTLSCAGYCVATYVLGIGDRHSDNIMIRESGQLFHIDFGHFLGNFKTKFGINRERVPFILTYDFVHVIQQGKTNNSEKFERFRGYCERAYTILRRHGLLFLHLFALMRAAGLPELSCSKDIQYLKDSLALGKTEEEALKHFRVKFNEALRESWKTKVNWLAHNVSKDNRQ

MCF7 [7] = assay: Induction of apoptosis in human MCF7 cells assessed as PARP cleavage at 1 to 10 uM after 24 hrs by Western blotting analysis; assay type: functional, cell-based
[8] = target: T1, Cyclin-dependent kinase 4/cyclin D1 (Homo sapiens); assay: Inhibition of recombinant CDK4/cyclinD1 in human MDA-MB-231 cells assessed as inhibition of retinoblastoma phosphorylation at Ser780 at 0.5 to 5 uM after 24 hrs by Western blotting analysis; assay type: cell-based; procedure, shortened: as §2
MDA-MB-231 [9] = assay: Cell cycle arrest in human MDA-MB-231 cells assessed as accumulation at sub-G1 phase at 0.5 to 1 uM after 48 hrs by propidium iodide staining-based flow cytometric analysis; assay type: functional
MDA-MB-231 [10] = assay: Cell cycle arrest in human MDA-MB-231 cells assessed as accumulation at G1 phase at 0.5 to 1 uM after 24 hrs by propidium iodide staining-based flow cytometric analysis; assay type: functional; procedure, shortened: as §1
[11] = target: Cyclin-dependent kinase 1/cyclin B1 (Homo sapiens, UniProt P06493); assay: Inhibition of CDK1/cyclinB (unknown origin); assay type: protein-complex assay
Chain of Cyclin-dependent kinase 1/cyclin B1 (P06493 whole entry): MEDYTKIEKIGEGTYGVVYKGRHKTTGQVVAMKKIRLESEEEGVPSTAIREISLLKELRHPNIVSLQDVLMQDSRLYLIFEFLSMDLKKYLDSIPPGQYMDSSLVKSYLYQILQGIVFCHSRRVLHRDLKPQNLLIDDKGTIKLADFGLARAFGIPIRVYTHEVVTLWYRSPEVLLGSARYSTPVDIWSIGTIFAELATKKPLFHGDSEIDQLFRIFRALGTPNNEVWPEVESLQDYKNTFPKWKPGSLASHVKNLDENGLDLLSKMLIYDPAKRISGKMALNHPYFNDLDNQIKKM
Chain of Cyclin-dependent kinase 1/cyclin B1 (P14635 whole entry, further chain): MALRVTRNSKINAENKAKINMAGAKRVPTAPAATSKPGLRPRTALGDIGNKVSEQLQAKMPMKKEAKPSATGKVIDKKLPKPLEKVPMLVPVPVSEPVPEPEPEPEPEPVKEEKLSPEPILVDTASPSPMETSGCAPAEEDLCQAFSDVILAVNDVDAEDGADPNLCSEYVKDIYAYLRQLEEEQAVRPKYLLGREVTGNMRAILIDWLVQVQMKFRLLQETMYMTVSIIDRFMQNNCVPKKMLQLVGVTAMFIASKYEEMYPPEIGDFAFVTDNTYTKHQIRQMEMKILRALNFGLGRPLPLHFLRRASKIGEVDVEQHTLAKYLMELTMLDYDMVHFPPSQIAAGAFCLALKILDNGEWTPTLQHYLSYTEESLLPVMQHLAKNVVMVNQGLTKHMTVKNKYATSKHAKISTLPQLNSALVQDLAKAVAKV

[12] = target: Cyclin-dependent kinase 2/cyclin E1 (Homo sapiens, UniProt P24941); assay: Inhibition of CDK2/cyclinE (unknown origin); assay type: protein-complex assay

SMILES | IC50 (K562) | IC50 (DU-145) | further results
N#Cc1cc2cnc(N3CCN(c4ccc(C(F)(F)F)cn4)CC3)nc2n(C2CCCC2)c1=O | 30 µM | 100 µM | –
N#Cc1cc2cnc(Nc3cnc4ccccc4c3)nc2n(C2CCCC2)c1=O | 5 µM | 5 µM | –
CN1CCN(c2ccc(Nc3ncc4cc(C#N)c(=O)n(C5CCCCC5)c4n3)cc2)CC1 | 1.5 µM | 50 µM | –
COc1cc(Nc2ncc3cc(C#N)c(=O)n(C4CCCC4)c3n2)cc(OC)c1OC | 2.5 µM | 5 µM | –
COc1ccc(F)cc1Nc1ncc2cc(C#N)c(=O)n(C3CCCC3)c2n1 | 75 µM | 75 µM | –
N#Cc1cc2cnc(NCc3ccccc3)nc2n(C2CCCC2)c1=O | 100 µM | 75 µM | –
CN1CCN(c2ccc(Nc3ncc4cc(C(=O)Nc5ccc(F)cc5)c(=O)n(C5CCCC5)c4n3)cc2)CC1 | 15 µM | 30 µM | –
COc1cc(Nc2ncc3cc(C#N)c(=O)n(C4CCCC4)c3n2)cc(OC)c1 | 15 µM | 15 µM | –
CN1CCN(c2ccc(Nc3ncc4cc([N+](=O)[O-])c(=O)n(C5CCCC5)c4n3)cc2)CC1 | 0.75 µM | 2.5 µM | –
COc1ccc(CS(=O)(=O)c2cc3cnc(Nc4ccc(N5CCN(C)CC5)cc4)nc3n(C3CCCC3)c2=O)cc1[N+](=O)[O-] | 2 µM | 5 µM | –
CC(=O)c1c(C)c2cnc(Nc3ccc(N4CCNCC4)cn3)nc2n(C2CCCC2)c1=O [PALBOCICLIB] | 2 µM | 7.5 µM | IC50 [1]: > 5 µM; Activity (MCF7 [2]): Active; inhibition [3]: Active; Activity (MCF7 [4]): inactive; Activity (MDA-MB-231 [5]): inactive; IC50 [6]: > 10 µM; Activity (MCF7 [7]): inactive; inhibition [8]: Active; Activity (MDA-MB-231 [9]): inactive; Activity (MDA-MB-231 [10]): Active
N#Cc1cc2cnc(Nc3ccc(N4CCOCC4)cc3)nc2n(C2CCCC2)c1=O | 5 µM | 15 µM | –
N#Cc1cc2cnc(Nc3ccc(Cl)cc3)nc2n(C2CCCC2)c1=O | 30 µM | 30 µM | –
CN1CCN(c2ccc(Nc3ncc4cc(S(C)(=O)=O)c(=O)n(C5CCCC5)c4n3)cc2)CC1 | 5 µM | 5 µM | –
CCn1c(=O)c(C#N)cc2cnc(Nc3ccc(N4CCN(C)CC4)cc3)nc21 | 0.75 µM | 1.5 µM | –
COc1ccc(Nc2ncc3cc(C#N)c(=O)n(C4CCCC4)c3n2)cc1 | 75 µM | 25 µM | –
N#Cc1cc2cnc(Nc3ccc(N4CCOCC4)cn3)nc2n(C2CCCC2)c1=O | 5 µM | 15 µM | –
N#Cc1cc2cnc(Nc3cccc4cccnc34)nc2n(C2CCCC2)c1=O | 1 µM | 1 µM | –
N#Cc1ccnc(Nc2ncc3cc(C#N)c(=O)n(C4CCCC4)c3n2)c1 | 5 µM | 30 µM | –
N#Cc1cc2cnc(Nc3ccc4[nH]ccc4c3)nc2n(C2CCCC2)c1=O | 5 µM | 5 µM | –
CN1CCN(c2ccc(N(C(=O)c3ccc(C(F)(F)F)cc3)c3ncc4cc(C#N)c(=O)n(C5CCCC5)c4n3)cc2)CC1 | 0.5 µM | 1 µM | –
COc1cccc(Nc2ncc3cc(C#N)c(=O)n(C4CCCC4)c3n2)c1 | 5 µM | 0.5 µM | –
CN1CCN(c2ccc(Nc3ncc4cc(C#N)c(=O)n(C5CC5)c4n3)cc2)CC1 | 2.5 µM | 2.5 µM | –

SMILES | IC50 (K562) | IC50 (DU-145) | further results
COc1ccc(Nc2ncc3cc(C#N)c(=O)n(C4CCCC4)c3n2)cc1OC | 2 µM | 5 µM | –
N#Cc1cc2cnc(Nc3cccc4[nH]ccc34)nc2n(C2CCCC2)c1=O | 30 µM | 15 µM | –
CC(=O)N(c1ccc(N2CCN(C)CC2)cc1)c1ncc2cc(C#N)c(=O)n(C3CCCC3)c2n1 | 0.75 µM | 5 µM | –
COc1ccccc1Nc1ncc2cc(C#N)c(=O)n(C3CCCC3)c2n1 | 15 µM | 30 µM | –
CN1CCN(c2ccc(Nc3ncc4cc(C#N)c(=O)n(C5CCCC5)c4n3)nc2)CC1 | 5 µM | 15 µM | –
CN1CCN(c2ccc(Nc3ncc4cc(S(=O)(=O)Cc5ccc(Cl)cc5)c(=O)n(C5CCCC5)c4n3)cc2)CC1 | 10 µM | 75 µM | –
CN1CCN(c2ccc(Nc3ncc4cc(C#N)c(=O)n(C)c4n3)cc2)CC1 | 75 µM | 75 µM | –
CN1CCN(c2ccc(Nc3ncc4cc(C#N)c(=O)[nH]c4n3)cc2)CC1 | 30 µM | 30 µM | –
CN1CCN(c2ccc(Nc3ncc4cc(S(=O)(=O)c5ccccc5)c(=O)n(C5CCCC5)c4n3)cc2)CC1 | 30 µM | 75 µM | –
N#Cc1cc2cnc(Nc3ccccn3)nc2n(C2CCCC2)c1=O | 0.5 µM | 3 µM | –
CCCCn1c(=O)c(C#N)cc2cnc(Nc3ccc(N4CCN(C)CC4)cc3)nc21 | 0.75 µM | 0.75 µM | –
COc1ccc(Nc2ncc3cc(C#N)c(=O)n(C4CCCC4)c3n2)c(OC)c1 | 15 µM | 15 µM | –
Nc1ccc2c(=S)c3ccccc3[nH]c2c1 | – | – | IC50 [11]: > 100 µM; IC50 [12]: > 100 µM
CC(C)n1c(=O)c(C#N)cc2cnc(Nc3ccc(N4CCN(C)CC4)cc3)nc21 | 2.5 µM | 2.5 µM | –
COc1ccc2cc(Nc3ncc4cc(C#N)c(=O)n(C5CCCC5)c4n3)ccc2n1 | 0.25 µM | 3 µM | –
CCCCCn1c(=O)c(C#N)cc2cnc(Nc3ccc(N4CCN(C)CC4)cc3)nc21 | 0.75 µM | 1.5 µM | –
CN1CCN(c2ccc(Nc3ncc4cc(S(=O)(=O)c5ccc(Cl)cc5)c(=O)n(C5CCCC5)c4n3)cc2)CC1 | 5 µM | 15 µM | –
CCCn1c(=O)c(C#N)cc2cnc(Nc3ccc(N4CCN(C)CC4)cc3)nc21 | 5 µM | 15 µM | –
CN1CCN(c2ccc(Nc3ncc4cc(C(=O)Nc5ccc(Cl)cc5)c(=O)n(C5CCCC5)c4n3)cc2)CC1 | 5 µM | 30 µM | –
N#Cc1cc2cnc(Nc3ccccc3O)nc2n(C2CCCC2)c1=O | 15 µM | 15 µM | –
N#Cc1ccc(Nc2ncc3cc(C#N)c(=O)n(C4CCCC4)c3n2)cc1 | 75 µM | 5 µM | –
COc1ccc(CS(=O)(=O)c2cc3cnc(Nc4ccc(N5CCN(C)CC5)cc4)nc3n(C3CCCC3)c2=O)cc1O | 2 µM | 2 µM | –
